The values that follow come from ChEMBL document CHEMBL4130513, “Jozilebomines A and B, Naphthylisoquinoline Dimers from the Congolese Liana Ancistrocladus ileboensis, with Antiausterity Activities against the PANC-1 Human Pancreatic Cancer Cell Line” (J Nat Prod, 2017).

One data set relates to HeLa. Put plainly: Cytotoxicity against human HeLa cells assessed as reduction in cell viability after 72 hrs by CCK8 assay. The data set is classed as functional, cell-based. The method in brief:
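HeLa cells (DMEM, 10% FBS) plated at 2 × 10^3/well and attached 24 h at 37 °C, 5% CO2. After a PBS wash, serially diluted samples in DMEM were added for 72 h, with paclitaxel as positive control. Cells were washed, given 10% WST-8 (CCK-8) in DMEM for 3 h, and A450 was read. Viability was taken from three-well means, corrected against blank and control.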
In general terms: Formazan colour is commonly taken as a measure of viable cells.

Data set [1] concerns PANC-1. In words: Cytotoxicity against human PANC1 cells in DMEM measured after 24 hrs by WST8 assay. The data set is classed as cell-based. The note with it: panc-1, 24 h. The gist of the method: (§1)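 PANC-1 cells seeded at 1.5 × 10^4/well, attached 24 h in DMEM at 37 °C, 5% CO2. After two PBS washes, exposed to serially diluted samples in nutrient-rich DMEM or nutrient-deprived medium (pH 7.4) for 24 h. Then WST-8 (10% in DMEM) for 3 h, A450 read. Viability is relative to control and blank wells. PC50 is the concentration killing 50% of cells preferentially in NDM.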

Another data set has as its system Trypanosoma cruzi. In words: Antitrypanosomal activity against Trypanosoma cruzi trypomastigote forms infected in rat L6 cells after 96 hrs by CPRG/Nonidet substrate based photometric method. The data set is classed as functional, organism-based.
The test system of another data set is L6. In words: Cytotoxicity against rat L6 cells after 72 hrs by alamar blue staining based fluorescence assay. The data set is classed as cell-based. Background: Resazurin is reduced to fluorescent resorufin, in cell work by metabolically active cells.
The nature of data set [2]: Selectivity index, ratio of IC50 for rat L6 cells to IC50 for Plasmodium falciparum NF54. The data set is classed as toxicity.
The subject of another data set is Plasmodium falciparum. Put plainly: Antiplasmodial activity against Plasmodium falciparum NF54 assessed as reduction in [3H]hypoxanthine incorporation pretreated for 48 hrs followed by [3H]hypoxanthine addition measured after 24 hrs by liquid scintillation counting method. It counts as functional, organism-based.
The subject of data set [3] is Trypanosoma brucei rhodesiense. In words: Antitrypanosomal activity against Trypanosoma brucei rhodesiense bloodstream forms after 72 hrs by alamar blue staining based fluorescence assay. It counts as functional, organism-based.
Another data set concerns Leishmania donovani. Put plainly: Antileishmanial activity against Leishmania donovani amastigote forms after 72 hrs by alamar blue staining based fluorescence assay. It counts as functional, organism-based.
The subject of data set [4] is PANC-1. In words: Antiausteritic activity against human PANC1 cells in nutrient-deprived medium measured after 24 hrs by WST8 assay. It counts as functional. The method in brief:
as §1

Data set [5] deals with PANC-1. In words: Induction of morphological changes in human PANC1 cells assessed as cell membrane rupture at 5 uM after 24 hrs by ethidium bromide/acridine orange staining based microscopic analysis. The data set is classed as functional. The method in brief:
(§2)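 PANC-1 cells seeded at 1 × 10^6 per well and attached 24 h. After two PBS washes, treated in NDM with vehicle or 5 μM compound for 24 h. EB/AO dye mix (100 μg mL−1 each in PBS) added for 5 min. Imaged by phase contrast and red/green fluorescence at 20× objective.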

The test system of data set [6] is PANC-1. In words: Inhibition of colony formation in human PANC1 cells pretreated for 24 hrs followed by compound washout measured after 10 days by crystal violet staining based assay. It counts as functional, cell-based. The method in brief: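 PANC-1 cells plated at 500/well in DMEM and attached 24 h at 37 °C, 5% CO2. Exposed 24 h to compound (1.25 and 2.5 μM) in DMEM or to DMEM alone. Washed with PBS, then grown 10 d in fresh DMEM. Fixed with 4% formaldehyde and stained with crystal violet for 10 min. Colony area quantified; three independent experiments.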

For data set [7], the system named is PANC-1. In words: Induction of morphological changes in human PANC1 cells assessed as disintegration of cell organelles at 5 uM after 24 hrs by ethidium bromide/acridine orange staining based microscopic analysis. It counts as functional. The gist of the method: as §2

Molecules are shown by their SMILES. pIC50: −log10 of the molar value. Calls of active or inactive are those of the source. The rule behind the calls is not given here.

As usually defined, the pIC50 is −log10 of the IC50, conventionally taken in molar units.

Turning to `COc1cc(C)c(-c2ccc3c(c2O)[C@@H](C)N[C@H](C)C3)c2ccc(-c3c(C)c(-c4ccc5c(c4O)[C@@H](C)N[C@H](C)C5)c4cccc(OC)c4c3O)c(O)c12` (atropisomer, axis not shown) [listing 1 of 2 here], the pIC50 with HeLa (Homo sapiens, HeLa, 72 h) is 5.97; in the data set with Trypanosoma cruzi (l6), 4.62; with L6 (Rattus norvegicus, L6, 72 h), 5.16; with Plasmodium falciparum, 7.37; in data set [3] (Trypanosoma brucei, 72 h), 6.14; in the data set on Leishmania donovani (Leishmania donovani, 72 h), 4.05. The Activity result in the data set on PANC-1 [1] is “Non-Toxic”. For the same compound, the “Ratio IC50” value in data set [2] turned out to be 160. Also, the PC50 with PANC-1 [4] is 2.24 µM.

`COc1cc(C)c(-c2ccc3c(c2O)[C@@H](C)N[C@H](C)C3)c2ccc(-c3c(C)c(-c4ccc5c(c4O)[C@@H](C)N[C@H](C)C5)c4cccc(OC)c4c3O)c(O)c12` (atropisomer, axis not shown) [listing 2 of 2 here]: the Activity entry in the data set with HeLa and with PANC-1 [4] was “Dose-dependent effect” throughout. Further, the outcome in the data set with PANC-1 [5] and with PANC-1 [7] was Active. Further, the inhibition entry with PANC-1 [6] is “Dose-dependent effect”.

As for `COc1cc(C)c(-c2ccc3c(c2O)[C@@H](C)N[C@H](C)C3)c2ccc(-c3c(C)c(-c4ccc5c(c4O)[C@@H](C)N[C@H](C)C5)c4cccc(OC)c4c3O)c(O)c12` (single isomer, unassigned; atropisomer 2) [listing 1 of 2 here], the pIC50 in the data set with HeLa (hela) is 6.17; with Trypanosoma cruzi (Trypanosoma cruzi, L6, 96 h), 4.66; with L6 (l6), 5.27; with Plasmodium falciparum, 6.99; in data set [3] it was 5.99; in the data set on Leishmania donovani, 4.25. Also, in data set [2], the “Ratio IC50” value is on record as 52.3. This compound also returned a PC50 in the data set on PANC-1 [4] of 0.87 µM.

As to `COc1cc(C)c(-c2ccc3c(c2O)[C@@H](C)N[C@H](C)C3)c2ccc(-c3c(C)c(-c4ccc5c(c4O)[C@@H](C)N[C@H](C)C5)c4cccc(OC)c4c3O)c(O)c12` (single isomer, unassigned; atropisomer 2) [listing 2 of 2 here], the Activity entry in the data set with HeLa and in the data set on PANC-1 [4] was “Dose-dependent effect” in each case. The outcome in the data set on PANC-1 [5] and with PANC-1 [7] was Active. Moreover, the inhibition entry in the data set on PANC-1 [6] was “Dose-dependent effect”.

`COc1cc(C[C@H]2C(=O)OC[C@@H]2Cc2ccc(OC)c(OC)c2)ccc1O` [ARCTIGENIN] came in with a PC50 in the data set on PANC-1 [4] of 0.83 µM.
